Assays:
[1] = molecular target: T1, 5-hydroxytryptamine receptor 6 (Homo sapiens, UniProt P50406); assay: Displacement of [3H]LSD from human 5HT6 receptor expressed in HEK293 cells at 100 nM; type: cell-based
[2] = molecular target: T1, 5-hydroxytryptamine receptor 6; assay: Displacement of [3H]LSD from human 5HT6 receptor expressed in HEK293 cells; type: cell-based
Method in brief: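 Commercial HEK-293 membranes with human 5-HT6 diluted 1:40 in 50 mM Tris-HCl, 10 mM MgCl2, 0.5 mM EDTA, pH 7.4. Incubated with 2.7 nM [3H]-LSD and 22.9 µg protein for 60 min at 37 °C, then filtered on PEI-treated glass fibre. Nonspecific binding defined with 100 µM serotonin. Triplicate points; IC50 from a regression line, converted to Ki by Cheng-Prusoff.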

[3] = molecular target: T1, 5-hydroxytryptamine receptor 6; assay: Antagonist activity at human 5HT6 receptor expressed in HEK293 cells assessed as inhibition of 5-HT-stimulated cAMP accumulation by HTRF assay relative to untreated control; type: functional, cell-based
Method in brief: (§1)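 HEK-293F cells stably expressing human 5-HT6, serum-starved overnight, 20,000 cells/well in Ham's F12 with 1 mM IBMX and 20 µM pargyline. Compound or DMSO vehicle (final DMSO ≤2%) added for 30 min at 37 °C, with 5-HT present in antagonist mode. HTRF cAMP detection with cryptate and XL-665, 1 h at room temperature, read at 665/620 nm.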

[4] = molecular target: T1, 5-hydroxytryptamine receptor 6; assay: Agonist activity at human 5HT6 receptor expressed in HEK293 cells assessed as stimulation of cAMP accumulation by HTRF assay relative to control; type: functional, cell-based; method in brief: as §1
[5] = molecular target: T2, Adrenergic receptor alpha-1 (Rattus norvegicus, UniProt P15823+P23944+P43140); assay: Inhibition of rat alpha1 adrenergic receptor
T2 sequence (P15823 whole entry): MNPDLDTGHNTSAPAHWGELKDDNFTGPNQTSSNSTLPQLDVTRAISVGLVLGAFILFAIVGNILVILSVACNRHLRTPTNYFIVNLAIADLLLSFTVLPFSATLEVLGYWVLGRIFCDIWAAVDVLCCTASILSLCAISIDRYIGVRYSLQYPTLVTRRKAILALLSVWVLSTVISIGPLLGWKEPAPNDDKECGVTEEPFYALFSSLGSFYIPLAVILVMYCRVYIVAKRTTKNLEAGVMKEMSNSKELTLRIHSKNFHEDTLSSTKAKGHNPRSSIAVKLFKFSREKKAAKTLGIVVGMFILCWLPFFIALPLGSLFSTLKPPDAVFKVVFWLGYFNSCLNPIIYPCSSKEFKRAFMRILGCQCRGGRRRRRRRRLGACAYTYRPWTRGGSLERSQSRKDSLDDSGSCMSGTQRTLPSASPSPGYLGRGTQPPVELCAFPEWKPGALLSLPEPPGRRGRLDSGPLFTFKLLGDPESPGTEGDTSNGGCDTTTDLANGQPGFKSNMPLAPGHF
T2 sequence (P23944 whole entry): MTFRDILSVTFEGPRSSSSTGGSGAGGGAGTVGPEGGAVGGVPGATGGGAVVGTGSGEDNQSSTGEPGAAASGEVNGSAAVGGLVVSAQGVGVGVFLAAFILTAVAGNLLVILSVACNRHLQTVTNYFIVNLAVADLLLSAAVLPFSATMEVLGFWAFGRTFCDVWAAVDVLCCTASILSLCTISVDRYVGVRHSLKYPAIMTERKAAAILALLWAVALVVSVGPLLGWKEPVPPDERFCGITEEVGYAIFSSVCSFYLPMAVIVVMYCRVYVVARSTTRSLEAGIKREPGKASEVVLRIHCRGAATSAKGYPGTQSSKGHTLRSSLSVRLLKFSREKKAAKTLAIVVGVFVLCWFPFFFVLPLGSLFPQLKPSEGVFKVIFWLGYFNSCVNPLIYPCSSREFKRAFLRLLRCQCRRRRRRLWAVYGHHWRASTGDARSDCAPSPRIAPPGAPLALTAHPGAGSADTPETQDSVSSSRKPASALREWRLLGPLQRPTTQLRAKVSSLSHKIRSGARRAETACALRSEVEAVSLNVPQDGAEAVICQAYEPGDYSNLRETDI
T2 sequence (P43140 whole entry): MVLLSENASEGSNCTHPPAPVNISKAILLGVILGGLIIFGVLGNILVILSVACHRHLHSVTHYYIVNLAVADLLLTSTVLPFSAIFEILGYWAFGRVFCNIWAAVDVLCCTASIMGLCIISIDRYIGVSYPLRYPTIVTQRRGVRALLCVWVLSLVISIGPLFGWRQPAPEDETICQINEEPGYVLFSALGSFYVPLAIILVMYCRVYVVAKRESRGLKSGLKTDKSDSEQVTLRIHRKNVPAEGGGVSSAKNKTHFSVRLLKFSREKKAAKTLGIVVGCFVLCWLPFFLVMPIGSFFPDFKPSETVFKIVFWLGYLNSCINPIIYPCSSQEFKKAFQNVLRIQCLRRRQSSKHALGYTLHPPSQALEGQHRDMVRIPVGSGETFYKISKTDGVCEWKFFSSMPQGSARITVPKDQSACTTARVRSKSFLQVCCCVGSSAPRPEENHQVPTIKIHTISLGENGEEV

[6] = molecular target: T3, Alpha-2A adrenergic receptor (Homo sapiens, UniProt P08913); assay: Inhibition of human alpha-2a adrenergic receptor
T3 sequence (P08913 whole entry): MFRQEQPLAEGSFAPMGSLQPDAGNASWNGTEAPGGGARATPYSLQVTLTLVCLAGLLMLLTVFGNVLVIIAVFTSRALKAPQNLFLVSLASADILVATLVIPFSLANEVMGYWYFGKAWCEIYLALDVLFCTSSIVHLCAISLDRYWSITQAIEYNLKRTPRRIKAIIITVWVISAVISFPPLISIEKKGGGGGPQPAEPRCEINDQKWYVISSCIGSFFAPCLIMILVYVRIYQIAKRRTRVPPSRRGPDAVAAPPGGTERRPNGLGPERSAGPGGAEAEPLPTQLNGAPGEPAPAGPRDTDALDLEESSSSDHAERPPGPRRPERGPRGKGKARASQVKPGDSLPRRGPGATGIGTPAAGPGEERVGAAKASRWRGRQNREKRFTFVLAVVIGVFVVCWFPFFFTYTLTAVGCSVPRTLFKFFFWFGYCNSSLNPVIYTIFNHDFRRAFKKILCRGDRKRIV

[7] = molecular target: T4, 5-hydroxytryptamine receptor 1A (Homo sapiens, UniProt P08908); assay: Inhibition of human 5HT1A receptor
T4 sequence (P08908 whole entry): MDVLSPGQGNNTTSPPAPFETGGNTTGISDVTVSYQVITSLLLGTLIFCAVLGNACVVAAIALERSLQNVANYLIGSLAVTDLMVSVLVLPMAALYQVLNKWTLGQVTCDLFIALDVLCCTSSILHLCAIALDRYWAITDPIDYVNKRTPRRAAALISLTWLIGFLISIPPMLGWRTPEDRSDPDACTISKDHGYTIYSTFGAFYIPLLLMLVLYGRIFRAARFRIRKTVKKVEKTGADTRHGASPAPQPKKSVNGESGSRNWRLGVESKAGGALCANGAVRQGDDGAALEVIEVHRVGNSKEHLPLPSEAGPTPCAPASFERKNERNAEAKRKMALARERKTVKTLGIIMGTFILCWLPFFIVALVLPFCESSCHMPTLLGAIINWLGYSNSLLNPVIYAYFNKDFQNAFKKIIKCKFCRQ

[8] = molecular target: T5, 5-hydroxytryptamine receptor 2C (Homo sapiens, UniProt P28335); assay: Inhibition of human 5HT2C receptor
T5 sequence (P28335 whole entry): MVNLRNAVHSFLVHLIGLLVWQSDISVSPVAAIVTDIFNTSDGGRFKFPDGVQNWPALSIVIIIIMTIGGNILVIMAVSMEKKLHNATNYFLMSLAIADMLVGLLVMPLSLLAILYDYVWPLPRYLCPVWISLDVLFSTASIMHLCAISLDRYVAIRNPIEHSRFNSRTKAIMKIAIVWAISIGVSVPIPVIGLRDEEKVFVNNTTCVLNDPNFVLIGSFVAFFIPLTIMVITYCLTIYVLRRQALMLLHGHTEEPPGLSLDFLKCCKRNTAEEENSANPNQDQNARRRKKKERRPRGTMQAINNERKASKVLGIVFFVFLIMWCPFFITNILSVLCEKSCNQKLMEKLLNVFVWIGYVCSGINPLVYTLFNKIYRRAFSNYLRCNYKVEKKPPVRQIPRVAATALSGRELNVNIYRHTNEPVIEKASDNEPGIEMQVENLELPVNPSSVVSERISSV

[9] = molecular target: Sodium-dependent serotonin transporter (Homo sapiens, UniProt P31645); assay: Inhibition of human SERT
Chain of Sodium-dependent serotonin transporter (P31645 whole entry): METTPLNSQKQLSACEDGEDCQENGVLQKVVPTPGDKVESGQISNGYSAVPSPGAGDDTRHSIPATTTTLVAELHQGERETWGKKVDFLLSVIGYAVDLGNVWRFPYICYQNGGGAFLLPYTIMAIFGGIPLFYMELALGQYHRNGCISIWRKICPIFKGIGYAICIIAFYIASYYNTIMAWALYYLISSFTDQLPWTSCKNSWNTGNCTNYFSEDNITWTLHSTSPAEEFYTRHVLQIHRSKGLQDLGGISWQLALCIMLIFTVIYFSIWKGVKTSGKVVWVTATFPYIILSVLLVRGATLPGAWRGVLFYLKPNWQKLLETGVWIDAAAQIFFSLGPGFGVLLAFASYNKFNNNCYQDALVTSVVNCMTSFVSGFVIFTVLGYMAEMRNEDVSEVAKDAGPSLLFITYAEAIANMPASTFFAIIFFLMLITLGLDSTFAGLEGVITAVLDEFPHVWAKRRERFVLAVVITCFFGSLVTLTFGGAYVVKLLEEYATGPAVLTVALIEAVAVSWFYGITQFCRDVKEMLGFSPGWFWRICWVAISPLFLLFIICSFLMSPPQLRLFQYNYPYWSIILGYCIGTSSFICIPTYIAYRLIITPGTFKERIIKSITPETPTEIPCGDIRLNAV

[10] = molecular target: T1, 5-hydroxytryptamine receptor 6; assay: Binding affinity to 5HT6 receptor
[11] = molecular target: T1, 5-hydroxytryptamine receptor 6; assay: Antagonist activity at 5HT6 receptor; type: functional
[12] = molecular target: T1, 5-hydroxytryptamine receptor 6; assay: Antagonist activity at human 5HT6 receptor expressed in HEK293 cells assessed as inhibition of 5-HT-stimulated cAMP accumulation by HTRF assay; type: functional, cell-based; method in brief: as §1
[13] = molecular target: T1, 5-hydroxytryptamine receptor 6; assay: Agonist activity at 5HT6 receptor; type: functional
Method in brief: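 HEK-293F cells stably expressing human 5-HT6, kept overnight in serum-free medium, then 20,000 cells/well in Ham's F12 with 1 mM IBMX and pargyline. Compound (DMSO at most 2% final) added for 30 min at 37 °C without 5-HT. cAMP measured by HTRF (cryptate plus XL-665), 1 h at room temperature, 665/620 nm ratio read.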

T1 sequence (P50406 whole entry): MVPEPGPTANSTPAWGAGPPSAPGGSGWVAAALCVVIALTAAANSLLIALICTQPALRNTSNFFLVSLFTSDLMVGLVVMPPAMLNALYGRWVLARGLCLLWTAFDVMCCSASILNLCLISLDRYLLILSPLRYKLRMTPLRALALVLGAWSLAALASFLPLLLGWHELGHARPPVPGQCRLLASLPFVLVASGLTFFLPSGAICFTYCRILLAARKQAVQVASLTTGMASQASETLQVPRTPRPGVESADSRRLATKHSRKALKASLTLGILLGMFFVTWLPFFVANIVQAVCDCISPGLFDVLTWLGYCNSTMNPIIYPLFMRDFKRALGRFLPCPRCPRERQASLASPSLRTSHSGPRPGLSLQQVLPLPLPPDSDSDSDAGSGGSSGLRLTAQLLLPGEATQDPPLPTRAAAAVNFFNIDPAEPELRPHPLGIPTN

SMILES | inhibition [1] [%] | Ki [2] [nM] | Imax [3] [%] | IC50 [6] [nM] | IC50 [7] [nM] | Ki [10] [nM] | IC50 [11] [nM] | other results
CC1=C(C2CCCN(C)C2)c2cc(NS(=O)(=O)c3sc4ccc(Cl)cc4c3C)ccc2C1 (stereo unspecified) | 22 | – | – | – | – | – | – | –
COc1cc2c(cc1NS(=O)(=O)c1c(Cl)nc3sccn13)C(C)=C(C)C2 | 84 | 64 | 10 | > 1000 | > 10000 | – | – | Emax [4]: 49%; IC50 [5]: > 10000 nM; IC50 [8]: > 1000 nM; IC50 [9]: > 10000 nM
O=S(=O)(Nc1ccc2[nH]cc(C[C@@H]3CCCN3)c2c1)c1ccc(C(F)(F)F)cc1 | – | – | – | – | – | 10 | 21.6 | –
CC1=CC(C)(C)c2ccc(NS(=O)(=O)c3c(Cl)nc4sccn34)cc21 | 75 | 80 | 92 | > 10000 | > 10000 | – | – | IC50 [12]: 2400 nM; IC50 [8]: > 10000 nM; IC50 [9]: > 10000 nM
CC1=C(C2CCCN(C)C2)c2cc(NS(=O)(=O)c3c(Cl)nc4sccn34)ccc2C1 (stereo unspecified) | 86 | 18 | 28 | 1210 | > 10000 | – | – | –
Cc1cn(S(=O)(=O)c2ccc(N)cc2)c2ccccc12 | – | – | – | – | – | – | 320 | –
CN(C)Cc1cn(S(=O)(=O)c2ccccc2)c2ccccc12 | – | – | – | – | – | 3 | 880 | –
O=S(=O)(Nc1ccc2[nH]cc(C[C@H]3CCCN3)c2c1)c1ccc(C(F)(F)F)cc1 | – | – | – | – | – | 0.4 | – | EC50 [13]: 4.5 nM
Cc1c(S(=O)(=O)Nc2ccc3c(c2)C([C@H]2CCN(C)C2)=CC3)sc2ccc(Cl)cc12 | 57 | – | – | – | – | – | – | –
